Results gathered from unrelated publications.

NCc1ccc(-c2nn(Cc3ccccn3)c3cccnc23)o1 — IC50 (CC-LP-1; cell growth or viability; ATP luminescence): > 46 µM
O=C(CSc1nc2ccccc2s1)N/N=C/c1ccc(OCC(=O)Nc2ccc(Br)cc2)cc1 — IC50 (HEL 299; cell growth or viability; MTS; 72 h): > 100 µM
O=C(NO)c1ccc(Cn2cnc3c(Nc4ccc(Br)cc4F)ncnc32)cc1 — IC50 (NB-4; cell growth or viability; MTT; 72 h): 1.41 µM
CN(C)c1cccc2c(S(=O)(=O)NCCCCN=C=S)cccc12 — IC50 (HDFa; cell growth or viability; MTT; 24 h): 28.4 µM
Cc1cc(NS(=O)(=O)c2ccc(NC(=O)/C(C#N)=C/c3ccncc3)cc2)no1 — IC50 (HSF; cell growth or viability; MTT; 48 h): > 200 µM
Nc1ccccc1NC(=O)c1ccc(Cn2cnc3c(Nc4ccc(Br)cc4F)ncnc32)cc1 — IC50 (NB-4; cell growth or viability; MTT; 72 h): 0.39 µM
OCc1ccc(-c2nn(Cc3ccncc3)c3cccnc23)o1 — IC50 (CC-LP-1; cell growth or viability; ATP luminescence): > 46 µM
C=CC(=O)N1CCC[C@@H](n2nc(-c3ccc(Oc4ccccc4)cc3)c3c(N)ncnc32)C1 — IC50 (SU-DHL-6; cell growth or viability; resazurin; 72 h): > 0.5 µM
Cc1cnc(CNC(=O)c2c(=O)c3ccc(N4CCCN(C)CC4)nc3n3c2sc2ccccc23)cn1 — IC50 (SNU-449; cell growth or viability; imaging; 72 h): 0.37 µM
COc1cccc(Cn2nc(-c3ccc(CO)o3)c3ccccc32)c1 — IC50 (CC-LP-1; cell growth or viability; ATP luminescence): > 46 µM
COc1cccc2c1C(=O)c1c(O)c3c(c(O)c1C2=O)C[C@@](O)(C(=O)CO)C[C@@H]3O[C@H]1C[C@H](N)[C@H](O)[C@H](C)O1 — IC50 (BGC-823; cell growth or viability; 96 h): 0.0818 µM
O=C(NS(=O)(=O)c1ccc(C(F)(F)F)cc1)c1cc2ccccc2n1Cc1ccc(Br)c2ccccc12 — IC50 (mouse BMDM; IL-1β release; inhibitor; ELISA; LPS-stimulated): 7.28 µM
COc1ccc(Nc2ncnc3c2ncn3Cc2ccc(C(=O)NO)cc2)cc1 — IC50 (HEL; cell growth or viability; MTT; 72 h): 0.8 µM
Cc1cc2c(C(=O)O)cccc2n1-c1nc2c(c(NCc3ccccc3)n1)CCCN2 — IC50 (KMS-11; cell growth or viability; 72 h): 0.9 µM
COc1cc(Cn2nc(-c3ccc(CO)o3)c3ccccc32)ccn1 — IC50 (CC-LP-1; cell growth or viability; ATP luminescence): > 46 µM
O=C(NO)c1ccc(Cn2cnc3c(Nc4ccc(Cl)cc4)ncnc32)cc1 — IC50 (HEL; cell growth or viability; MTT; 72 h): 0.77 µM
COc1cnccc1Cn1nc(-c2ccc(CO)o2)c2ccccc21 — IC50 (CC-LP-1; cell growth or viability; ATP luminescence): > 46 µM
Cc1cc(NS(=O)(=O)c2ccc(NC(=O)/C(C#N)=C/c3ccc(N4CCCC4)cc3)cc2)no1 — IC50 (HSF; cell growth or viability; MTT; 48 h): > 200 µM
C(=N\Nc1cc(N/N=C/c2ccc3ccccc3n2)nc(-c2ccccc2)n1)/c1ccc2ccccc2n1 — IC50 (BGC-823; cell growth or viability; MTT; 48 h): 9.12 µM
CN1CCN(c2ccc(Nc3c4ccccc4nc4ccccc34)cc2)CC1 — IC50 (SNU-449; cell growth or viability; imaging; 72 h): 4.68 µM
CONC(=O)c1cccc2c1cc(C)n2-c1nc2c(c(NCc3ccccc3)n1)CCCN2 — IC50 (KMS-11; cell growth or viability; 72 h): 2.1 µM
O=C(CSc1nc2ccccc2s1)N/N=C/c1ccc(OCC(=O)Nc2cccc(Br)c2)cc1 — IC50 (HEL 299; cell growth or viability; MTS; 72 h): > 100 µM
COc1ncccc1Cn1nc(-c2ccc(CO)o2)c2ccccc21 — IC50 (CC-LP-1; cell growth or viability; ATP luminescence): > 46 µM
O=c1[nH]cc(F)c(=O)[nH]1 — IC50 (BGC-823; cell growth or viability; MTT; 48 h): 15.2 µM
Cc1cc(NS(=O)(=O)c2ccc(NC(=O)/C(C#N)=C/c3cccnc3)cc2)no1 — IC50 (HSF; cell growth or viability; MTT; 48 h): > 200 µM
COc1ccc(Nc2ncnc3c2ncn3Cc2ccc(C(=O)Nc3ccccc3N)cc2)cc1 — IC50 (NB-4; cell growth or viability; MTT; 72 h): 2.44 µM
CCC(=CCc1c(O)cc2c(c1O)C(=O)C[C@@H](c1ccc(O)cc1)O2)CC — IC50 (HeLa; cell growth or viability; MTT; 48 h): 22.8 µM
COc1ccccc1Cn1nc(-c2ccc(CO)o2)c2ccccc21 — IC50 (CC-LP-1; cell growth or viability; ATP luminescence): ~46 µM
CN1C(=O)C(=O)c2cc3c(c4c2c1cc1ccccc14)OCO3 — IC50 (H69AR; cell growth or viability; MTT; 75 h): 44.6 µM
Nc1ccccc1NC(=O)c1ccc(Cn2cnc3c(Nc4ccc(Cl)cc4)ncnc32)cc1 — IC50 (NB-4; cell growth or viability; MTT; 72 h): 0.73 µM
O=C(CSc1nc2ccccc2s1)N/N=C/c1ccc(OCC(=O)Nc2ccc([N+](=O)[O-])cc2)cc1 — IC50 (HEL 299; cell growth or viability; MTS; 72 h): > 100 µM
O=C(NO)c1ccc(Cn2cnc3c(Nc4cccc([N+](=O)[O-])c4)ncnc32)cc1 — IC50 (HEL; cell growth or viability; MTT; 72 h): 2.07 µM
OCc1ccc(-c2nn(Cc3ccncc3)c3ccccc23)o1 — IC50 (CC-LP-1; cell growth or viability; ATP luminescence): > 46 µM
O=C(NO)c1ccc(Cn2cnc3c(Nc4ccc(F)c(Cl)c4)ncnc32)cc1 — IC50 (HEL; cell growth or viability; MTT; 72 h): 3.54 µM
C(=N\Nc1cc(N/N=C/c2cccc3cccnc23)nc(-c2ccccc2)n1)/c1cccc2cccnc12 — IC50 (BGC-823; cell growth or viability; MTT; 48 h): 16.9 µM
